Bioassay records from PubChem.
An excerpt weighted towards active compounds, which were near 0.79% of everything screened.
mIAP block = blocks mouse intestinal alkaline phosphatase; hit rate 0.2% among 330,000; purified mouse IAP, CDP-Star luminescence, 30 min; inhibition, % at 10 µM; AID 2806;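 active means inhibition of at least 40% at 10 µM in the primary screen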;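 further: plate controls were DMSO with enzyme for no effect and no enzyme wells for full effect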
mIAP activ = mouse IAP activation | muIAP, CDP-Star luminescence, 30 min; stronger effect = higher value; 1 = vehicle-only enzyme signal, 0 = enzyme-free wells | activation factor at 10 µM | hit rate 0.24% among 330,000;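 active means activation factor of at least 2 at 20 µM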
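System: mouse IAP enzyme. Reagent: CDP-Star chemiluminescent phosphatase substrate. Benchmarks: DMSO wells, no-enzyme wells. Times: 30 min enzyme-substrate-compound incubation at room temperature. Detection: luminescence from enzymatic CDP-Star hydrolysis. Doses: test compounds delivered from DMSO solution.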
bIAP activator = increases bovine intestinal alkaline phosphatase activity | hit rate 0.17% among 200,000 | purified bovine IAP, CDP-star luminescence, 30 min; stronger effect = higher value; fold of DMSO-control signal, blank-subtracted | activation factor at 20 µM;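 active means activation factor of 2 or more at 20 µM, a signal rise over negative controls twice the positive control's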
hIAP act = increases human intestinal alkaline phosphatase activity; P09923; purified human IAP, CDP-Star luminescence, 30 min; stronger effect = higher value; 1 = vehicle-only enzyme, 0 = enzyme-free background; activation factor at 10 µM; hit rate 0.16% among 330,000; AID 2524;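 active means activation factor of the enzyme at least 2-fold when tested at 20 µM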
Target sequence (P09923 whole entry, looked up): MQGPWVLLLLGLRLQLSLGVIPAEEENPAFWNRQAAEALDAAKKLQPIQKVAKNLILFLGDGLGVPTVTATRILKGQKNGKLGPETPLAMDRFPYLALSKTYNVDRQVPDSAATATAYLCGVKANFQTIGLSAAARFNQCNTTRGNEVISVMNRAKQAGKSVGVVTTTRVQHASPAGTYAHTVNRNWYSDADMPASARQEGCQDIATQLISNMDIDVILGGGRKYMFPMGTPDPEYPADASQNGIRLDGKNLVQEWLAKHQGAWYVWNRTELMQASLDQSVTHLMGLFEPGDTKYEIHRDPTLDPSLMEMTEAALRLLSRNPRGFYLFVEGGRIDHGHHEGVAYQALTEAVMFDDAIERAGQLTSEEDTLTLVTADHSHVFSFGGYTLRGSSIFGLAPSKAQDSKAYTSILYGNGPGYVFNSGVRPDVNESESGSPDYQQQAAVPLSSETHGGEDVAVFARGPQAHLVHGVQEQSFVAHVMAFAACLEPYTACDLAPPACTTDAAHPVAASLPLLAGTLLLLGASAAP
hIAP inh = human IAP inhibition; P09923; purified IAP, CDP-Star luminescence, 30 min; inhibition, % at 10 µM; hit rate 0.12% among 330,000;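 active means inhibition reaching a set limit with compound at 10 µM in the primary screen, cut at about 35% in these data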;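 further: plate controls were DMSO wells with enzyme for no effect and no-enzyme buffer wells for full effect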
bIAP inhibitor = blocks bovine intestinal alkaline phosphatase activity. purified bovine IAP, CDP-star luminescence, 30 min. inhibition, % at 20 µM. 190,000 tested, under 10 active. AID 1019;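 active means over 50% inhibition of intestinal alkaline phosphatase at 20 µM in the single-dose screen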
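test system = bovine IAP enzyme | medium = DEA buffer 100 mM, pH 9.8, with MgCl2 1.0 mM, ZnCl2 0.02 mM | detection = luminescence | dosing = single compound dose of 20 µM, 2% DMSO final | incubation = 30 min reaction at room temperature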
mIAP inh confirm = mouse IAP inhibition confirmation; shares compounds with mIAP block; purified mouse IAP, CDP-Star luminescence, 30 min; inhibition, % at 10 µM; hit rate 4.7% among 11,000; AID 434971;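 active means inhibition of at least 40% at 10 µM in either of the two replicates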;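 further: plate controls were DMSO wells with enzyme for no effect and buffer wells lacking enzyme for full effect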
The depositor's hits bear a star.

How did COc1ccc(NC(=O)Nc2cc(C)ccc2OC)cc1 do in these assays?
mIAP block: -3.0; mIAP activ: 1.03; bIAP activator: 0.9; hIAP act: 0.976; hIAP inh: 2.4; bIAP inhibitor: 11.2

How did O=S(=O)(c1ccc(NC(=S)Nc2ccccc2)cc1)N1CCOCC1 do in these assays?
mIAP block: -1.2; mIAP activ: 1.01; bIAP activator: 1; hIAP act: 1.06; hIAP inh: -6.1; bIAP inhibitor: 1.7

What do the screens show for `Cc1cc(C)cc(N2C(=O)CSC2c2ccccn2)c1` (stereo not given)?
mIAP block: 11.6; mIAP activ: 0.884; bIAP activator: 1; hIAP act: 0.963; hIAP inh: 3.7; bIAP inhibitor: -0.3

What do the screens show for `COc1cc(OC)c(-c2c3cc(O)c(=O)cc-3oc3cc(O)c(O)cc23)cc1OC`?
mIAP block: 44.3*; mIAP activ: 0.557; bIAP activator: 1; hIAP act: 1.14; hIAP inh: -13.9; bIAP inhibitor: -1.9; mIAP inh confirm: 59.4*

What do the screens show for `COc1ccc(OC)c(NC(=O)CCNS(=O)(=O)c2ccc3[nH]c(=O)oc3c2)c1`?
mIAP block: 47.2*; mIAP activ: 0.528; hIAP act: 0.767; hIAP inh: 23.3; mIAP inh confirm: 61.6*

What do the screens show for `Cc1cccc(N2CCN(S(=O)(=O)c3ccc(-c4ccc(=O)[nH]n4)o3)CC2)c1C`?
mIAP block: -5.6; mIAP activ: 1.06; hIAP act: 0.951; hIAP inh: 4.9

What do the screens show for `O=C(Cn1c(-c2ccccc2Cl)nc2ccccc21)Nc1cccc(Cl)c1`?
mIAP block: -182.8; mIAP activ: 2.83*; bIAP activator: 1.1; hIAP act: 0.951; hIAP inh: 4.9; bIAP inhibitor: -12.1; mIAP inh confirm: -151.0

What do the screens show for `CC(=O)Nc1ccc(S(=O)(=O)NCC(=O)NNC(=O)COc2ccccc2Cl)cc1`?
mIAP block: 22.8; mIAP activ: 0.772; hIAP act: 1.5; hIAP inh: -50.1

How did C/C(=N\OCC(=O)OCC(=O)NC(=O)c1ccccc1)c1ccc2c(c1)OCO2 do in these assays?
mIAP block: 4.6; mIAP activ: 0.954; hIAP act: 0.989; hIAP inh: 1.1

What do the screens show for `Cc1cc(C)n(CCCN2CCC(C(=O)Nc3cccc(-c4cccc(F)c4)c3)CC2)n1`?
mIAP block: -249.7; mIAP activ: 3.5*; hIAP act: 1; hIAP inh: -0.1; mIAP inh confirm: -201.5

How did CSc1cccc(NC(=O)Nc2ccccc2)c1 do in these assays?
mIAP block: -177.2; mIAP activ: 2.77*; bIAP activator: 0.7; hIAP act: 1.06; hIAP inh: -6.5; bIAP inhibitor: 26.4; mIAP inh confirm: -110.3

What do the screens show for `COc1ccc(N=C2SC(C(N)=O)CC(=O)N2CCc2ccc(OC)c(OC)c2)cc1` (stereo not given)?
mIAP block: 44.4*; mIAP activ: 0.556; bIAP activator: 0.9; hIAP act: 1.18; hIAP inh: -17.6; bIAP inhibitor: 6.3; mIAP inh confirm: 49.8*

What do the screens show for `Cc1ccc(NC(=O)c2nc[nH]c2C(=O)NCCCNC(=O)c2[nH]cnc2C(=O)Nc2ccc(C)cc2)cc1`?
mIAP block: -3.3; mIAP activ: 1.03; hIAP act: 1.35; hIAP inh: -35.4

Results for CCN(CC)S(=O)(=O)c1ccc(C(=O)Nc2cccc(C)c2)cc1 ?
mIAP block: -13.6; mIAP activ: 1.14; bIAP activator: 0.9; hIAP act: 1.15; hIAP inh: -14.6; bIAP inhibitor: 11.2

How did C#CCOCCOCCOCCNc1nc(N2CCN(C(=O)CCCCCCCCCCNC(=O)Cn3cc(CCCCCN)nn3)CC2)nc(N2CCN(C(=O)CCCCCCCCCCNC(=O)Cn3cc(C[C@@H](C)O)nn3)CC2)n1 do in these assays?
mIAP block: -113.2; mIAP activ: 2.13*; hIAP act: 1.27; hIAP inh: -27.6; mIAP inh confirm: -121.7

How did CN(CC(=O)Nc1ccc(F)cc1)C(=O)c1ccncc1 do in these assays?
mIAP block: -16.8; mIAP activ: 1.17; hIAP act: 1.27; hIAP inh: -27.3

Results for Oc1ccccc1N=N/C(=N/Nc1ccccc1O)c1ccccc1 ?
mIAP block: 4.1; mIAP activ: 0.959; hIAP act: 0.946; hIAP inh: 5.4

How did Nc1nonc1-n1nnc(C(=O)N/N=C/c2ccncc2)c1CSc1ccccc1 do in these assays?
mIAP block: 2.6; mIAP activ: 0.974; hIAP act: 0.891; hIAP inh: 10.9

Results for CCCCNC(=O)C(C1CCCCC1)N(CCN(C)C)C(=O)CCCN1C(=O)NC(c2ccc(-c3ccccc3)cc2)C(C(=O)OCc2ccccc2)=C1C (stereo not given) ?
mIAP block: -167.5; mIAP activ: 2.67*; mIAP inh confirm: -148.5

What do the screens show for `O=C(N/N=C/c1cc2c(cc1[N+](=O)[O-])OCO2)c1ccccn1`?
mIAP block: 40.0*; mIAP activ: 0.6; hIAP act: 1; hIAP inh: -0.2; mIAP inh confirm: 58.2*

How did COc1ccc(C(C)NC(=S)NC2CCCC2)cc1OC (stereo not given) do in these assays?
mIAP block: -9.5; mIAP activ: 1.09; bIAP activator: 0.9; hIAP act: 1.04; hIAP inh: -3.6; bIAP inhibitor: 10.2

What do the screens show for `C#CCOCCOCCOCCNc1nc(N2CCN(C(=O)CCCCCCCCCCNC(=O)[C@H]([C@@H](C)CC)n3cc(CCCCCN)nn3)CC2)nc(N2CCN(C(=O)CCCCCCCCCCNC(=O)[C@H](CCCCN)n3cc(CCCC(=O)O)nn3)CC2)n1`?
mIAP block: -141.8; mIAP activ: 2.42*; hIAP act: 1.08; hIAP inh: -7.9; mIAP inh confirm: -221.9

What do the screens show for `O=C(CCN1C(=O)/C(=C\c2ccco2)SC1=S)Nc1ccc(C(=O)O)c(O)c1`?
mIAP block: 56.4*; mIAP activ: 0.436; hIAP act: 1.16; hIAP inh: -15.7; mIAP inh confirm: 75.8*

Results for OCc1nc2ccccc2n1CCCCOc1ccccc1 ?
mIAP block: -7.9; mIAP activ: 1.08; hIAP act: 0.944; hIAP inh: 5.6

Results for COc1cccc(NC(=O)c2ccnc(N3CCC(C(=O)NCc4cc(OC)ccc4OC)CC3)c2)c1 ?
mIAP block: -12.4; mIAP activ: 1.12; hIAP act: 0.932; hIAP inh: 6.8

What do the screens show for `Cc1c(C)n(Cc2ccccc2)c2ccc(C(=O)O)cc12`?
mIAP block: 1.8; mIAP activ: 0.982; hIAP act: 0.984; hIAP inh: 1.6

What do the screens show for `O=C(NNC(=S)NC(=O)c1cccs1)c1ccc(O)cc1`?
mIAP block: 59.5*; mIAP activ: 0.405; hIAP act: 1.62; hIAP inh: -61.8; mIAP inh confirm: 63.9*
